From ChEMBL document CHEMBL4513216, “Probing the Open Global Health Chemical Diversity Library for Multistage-Active Starting Points for Next-Generation Antimalarials” (ACS Infect Dis, 2020)

assay: Toxicity liver stage against HepG2, at 10uM; type: cell-based; design: test concentration 10 uM, cell line HepG2-A16-CD81EGFP; details: human, HepG2-A16-CD81EGFP cells; read-out: INHIBITION
Procedure, shortened: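 Uninfected HepG2-A16-CD81EGFP cells, 3 × 10^3 per well, 1536-well, plated on prespotted compound at 10 μM final, parasite-free screening media added to match infected plates; puromycin 10 μM positive, DMSO 0.5% negative; run in parallel with 48 h PbLuc assay at 37 °C, 5% CO2; viability by CellTiter-Glo luminescence, normalized to controls.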

SMILES	cytotoxicity at 10 µM [%]
COC(=O)c1cccc(C(=O)N(C)Cc2cccc(O)c2)c1	9.85
Cc1ccc(CN2CCC3(CCCN3C(=O)C(C)C)CC2)o1	-5.9
CN(C)C(=O)N1CCC2(CC1)C(=O)N(CC1CCOC1)c1ccccc12 (stereo unspecified)	6.68
COc1ccc(OC)c(C2CC(=O)Nc3nc(N4CCOCC4)sc32)c1 (stereo unspecified)	14.3
CNc1nc2c(s1)C(c1ccc(Cl)cc1Cl)CC(=O)N2 (stereo unspecified)	7
O=C(c1cnc2ccc(Cl)cc2c1NCc1ccco1)N1CCCCC1	4.38
CC(=O)N1CCN(c2ccc3ccc(C(=O)NC4CCCC4)cn23)CC1	8.15
CNc1nnc(CCn2nc(C)c(Br)c2C)s1	2.83
COc1c(C2CC(=O)Nc3[nH]ncc32)cc2c(c1OC)OCO2 (stereo unspecified)	3.66
FC(F)(F)c1cc(C2CCCN(c3ncccn3)C2)n2ccnc2n1 (stereo unspecified)	10.4
Cc1cc(O)n2nc(C3CCN(C(=O)c4ccccn4)CC3)cc2n1	-3.36
c1cc(C2CN(C3CCCC3)C2)n[nH]1	4
CS(=O)(=O)NCC(=O)NC1CCCN(c2ccccn2)C1 (stereo unspecified)	1.76
CC1(C2CCN(CCCC(=O)O)CC2)CN(Cc2ccccc2)C(=O)O1 (stereo unspecified)	-21.9
Fc1ccc(N2CCOC(Cc3cccnc3)C2)cc1 (stereo unspecified)	-16.3
Cn1cc(C(=O)N2CCCC2c2[nH]ncc2C(N)=O)cn1 (stereo unspecified)	-7.05
CCC(=O)N1CCC(Cc2ccccc2-c2ccncc2)(C(N)=O)C1 (stereo unspecified)	-25.3
Cc1cnc(Nc2nccnc2C2CCN(C)CC2)s1	2.52
Cn1cc(C2CCCN2C(=O)c2cnc(C3CC3)s2)cn1 (stereo unspecified)	-2.05
CCCC(NC(=O)c1cnccn1)c1nnc2ccccn12 (stereo unspecified)	11.1
CC(C(=O)N1CCOCC1)S(=O)(=O)Cc1nc(C(C)(C)C)no1 (stereo unspecified)	-3.82

SMILES	cytotoxicity at 10 µM [%]
O=C(NC1CCc2nccn2C1)c1ccc(NC2CC2)nc1 (stereo unspecified)	9.93
N#CC1(NC(=O)COc2cc(Cl)cc(Cl)c2)CCOCC1	-2.53
CN1CC(NC(=O)Nc2cnn(-c3ccccc3Cl)c2)CCC1=O (stereo unspecified)	-1.54
CCN(C(=O)Cn1cc(NC(=O)C(C)(C)C)cn1)c1ccccc1	3.49
CCC1CN(C(=O)Cc2coc(-c3ccccc3)n2)CCO1 (stereo unspecified)	3.06
COC(=O)C(O)C1CCN(CCc2ccccn2)CC1 (stereo unspecified)	-7.64
Cc1noc(C)c1CN1CCN(C(=O)C(C(C)C)n2cncn2)CC1 (stereo unspecified)	1.4
COCC(NC(=O)c1cccnc1)c1cccc(C(F)(F)F)c1 (stereo unspecified)	-12.9
COC(=O)c1ccoc1CN(C)Cc1cc(OC)c(OC)cc1C	-1.06
CCN(Cc1nc2c(cnn2C)c(=O)[nH]1)c1cccc(C)c1C	1.66
Cc1cnc(C(C)(C)NC(=O)NCc2ccon2)s1	-6.75
CC(C)S(=O)(=O)N(C)C(=O)CCc1ccsc1	5.2
CCN1CCC(CNC(=O)c2cc(Cl)c[nH]2)CC1	-9.4
CCC(CC)CS(=O)(=O)NC(=O)C1CCC1	-6.8
COCCNC(=O)NCCCOC1CCCc2ccccc21 (stereo unspecified)	11.7
CN(C)C(=O)COc1ccccc1CN1CCOC2(CCCC2)C1	-4.8
COc1ccc(NC(=O)NCc2cccc(N(C)C)n2)c(Cl)c1	21.8
CCC(C)NS(=O)(=O)Cc1cccc(NC(=O)c2cc[nH]c2C)c1 (stereo unspecified)	3.77
CC(C)n1nc(CN2CCCC2=O)c2c1CN(C(=O)c1ccc[nH]1)C2	5.39
N#CCCNC(=O)c1ccn(-c2ccc3ccccn23)n1	3.82
CN(C)CCO[C@H]1CN(C(=O)c2ccc[nH]2)[C@@H]2COC[C@H]12	5.06

SMILES	cytotoxicity at 10 µM [%]
CN(C)C(=O)N1CCC2(CC(=O)N(c3cccc(C#N)c3)C2)C1 (stereo unspecified)	3.33
NC(=O)c1ccc(C2CCCN2C(=O)CCn2nnc3ccccc32)s1 (stereo unspecified)	3.92
Cc1ncsc1CCC(=O)NC1CCN(c2ncccc2C#N)CC1	0.84
COc1ccccc1OC1CCN(C(=O)c2cnc(C)cc2C)CC1	4.36
CC1(C)CN(C(=O)c2ccccc2-n2cncn2)CC1(C)O (stereo unspecified)	-19.3
C=C(C)COc1ccccc1CNCCc1cc(O)nc(C)n1	-1.6
Cc1ccc(-c2ccnc(NC(C)c3c(C)n[nH]c3C)n2)c(C)n1 (stereo unspecified)	4.51
CN(C)CC1(O)CCCN(C(=O)c2ccccc2-n2cccn2)C1 (stereo unspecified)	-20.6
CCc1nc2c(c(NC3CC3)n1)CCN(C(=O)N1CCN(C)CC1)CC2	0.445
Cc1ccc(CN2CCC(n3cc(CN4CCC(O)CC4)nn3)CC2)s1	-3.53
COC1CCN(c2cc(C(C)C)nc3ccnn23)C1 (stereo unspecified)	0.343
CC1CCN(CC(=O)N(Cc2ccccc2)Cc2nccs2)C1=O (stereo unspecified)	-0.0342
O[C@]12CCNC[C@H]1CN(c1ncccc1Cl)CC2	10.2
CC(C)[C@H]1COC(=O)N1CC(=O)N1CCN(C(=O)c2ccco2)CC1	4.32
O=C1CCc2cc(S(=O)(=O)NCc3cc4n(n3)CCCNC4)ccc2N1	-5.38
Cc1cc(=O)n(CC(=O)Nc2cccc(Cl)c2)nc1C	-6.84
c1csc(N2CCCN(Cc3noc(C4CC4)n3)CC2)n1	3.41
CNc1nc(CNC(=O)Nc2cccc(CC(F)(F)F)c2)cs1	-9.77
CC(C)N(Cc1ccccn1)S(=O)(=O)N1CCCC1c1ccco1 (stereo unspecified)	-3.92
CNc1cc(N2CCCC2CNCc2cnc(C)s2)ncn1 (stereo unspecified)	-3.78
O=S(=O)(CCCN1CCCC(Cn2cncn2)C1)c1ccccc1 (stereo unspecified)	-11.7

SMILES	cytotoxicity at 10 µM [%]
CCN(CC)C(=O)NCCc1ccn(-c2ccccc2)n1	-14
Cc1cc(CN2Cc3ccccc3CC2c2nnc(C)o2)no1 (stereo unspecified)	2.89
CC(C)C(CNC(=O)Nc1cn[nH]c1)N1CCOCC1 (stereo unspecified)	-6.83
Cc1ccc(C(=O)N2CCCN(Cc3cscn3)CC2)o1	-10.6
Cc1nn(C)c(N2CCOCC2)c1CNCc1ccc2c(c1)OCO2	-17.8
Cc1nnc(N2CCC(CCN(C)C)CC2)c(C#N)c1C	-1.33
CCc1noc(C)c1C(=O)N1CCCN(Cc2csc(C)n2)CC1	-2.81
CC1CCN(C(=O)c2cccc3ncccc23)CC1	4.21
O=C(NCc1cccnc1-n1cccn1)C1CC(=O)N(CC2CC2)C1 (stereo unspecified)	2.77
CC(C)CC(=O)N[C@H](C)c1c(-c2ccc(Cl)cc2)noc1C(=O)O	4.76
Cc1ccc(CN2CCn3c(CN(C)C(C)C)cnc3C2)s1	8.33
CS(=O)(=O)N1CC[C@@H]2[C@@H]1CCN2Cc1ccc2c(c1)OCO2	-5.96
Cc1ccccc1CN1CCC2(CC1)CN(S(=O)(=O)c1ccccc1)C2	-2.78
COCCNC(=O)[C@H]1C[C@@H]2CCN(c3ccncn3)C[C@H]2O1	2.4
CNC(=O)N1C[C@@H]2C[C@H](C(=O)NCc3cccnc3)[C@H](C1)O2	6.43
O=C(Nc1ccc(F)cc1)N1C[C@@H]2C[C@H](C(=O)N3CCCC3)[C@H](C1)O2	7.06
CCc1nccc(CN2CCC(CNC(=O)C3CCC(C)CC3)C2)n1 (stereo unspecified)	-4.51
O=C(NCc1ccccc1)[C@H]1C[C@H]2CN(C(=O)NC3CCCC3)C[C@@H]1O2	2.17
